Results from publication PMC3254253 (Bioorganic & Medicinal Chemistry, 2011).

Tests used:
CYP7A1 mRNA = test: Expression of CYP7A1 mRNA; assay type: cell-based; conditions: HepG2 cells, 50 μM, 6 h, DMEM with 10% FCS; fold of control (0.1% DMSO)
Method in brief: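 HepG2 cells were grown in DMEM with 10% FBS, 1% glutamine, penicillin/streptomycin and amphotericin B. They were then exposed in the same medium to test compound or positive control at 50 μM (DMSO 0.1% final) for 6 h. Total RNA (900 ng) was reverse-transcribed with oligo d(T)16 primers. SYBR Green qPCR measured CYP7A1, normalised to β2-microglobulin.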

full length murine FXR = target: T1, full length murine FXR (Mus musculus, UniProt Q60641); test: FXR reporter gene; assay type: cell-based; conditions: HEK293 cells, increasing concentrations (0–100 μM)
T1 sequence (Q60641 1-488): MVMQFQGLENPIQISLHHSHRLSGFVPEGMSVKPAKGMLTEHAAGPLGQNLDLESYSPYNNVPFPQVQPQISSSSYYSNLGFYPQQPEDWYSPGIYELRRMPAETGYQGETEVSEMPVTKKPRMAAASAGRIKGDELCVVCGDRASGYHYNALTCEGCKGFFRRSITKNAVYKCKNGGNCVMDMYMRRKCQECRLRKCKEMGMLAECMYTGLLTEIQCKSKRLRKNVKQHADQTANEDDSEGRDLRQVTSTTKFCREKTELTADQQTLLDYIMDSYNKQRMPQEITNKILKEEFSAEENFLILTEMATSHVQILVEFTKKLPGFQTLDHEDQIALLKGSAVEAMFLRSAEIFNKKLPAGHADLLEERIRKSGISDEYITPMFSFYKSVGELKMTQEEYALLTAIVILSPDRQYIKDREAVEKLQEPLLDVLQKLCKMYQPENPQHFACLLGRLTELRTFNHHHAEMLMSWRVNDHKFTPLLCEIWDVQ
T1 sequence (P28700 1-467 partner): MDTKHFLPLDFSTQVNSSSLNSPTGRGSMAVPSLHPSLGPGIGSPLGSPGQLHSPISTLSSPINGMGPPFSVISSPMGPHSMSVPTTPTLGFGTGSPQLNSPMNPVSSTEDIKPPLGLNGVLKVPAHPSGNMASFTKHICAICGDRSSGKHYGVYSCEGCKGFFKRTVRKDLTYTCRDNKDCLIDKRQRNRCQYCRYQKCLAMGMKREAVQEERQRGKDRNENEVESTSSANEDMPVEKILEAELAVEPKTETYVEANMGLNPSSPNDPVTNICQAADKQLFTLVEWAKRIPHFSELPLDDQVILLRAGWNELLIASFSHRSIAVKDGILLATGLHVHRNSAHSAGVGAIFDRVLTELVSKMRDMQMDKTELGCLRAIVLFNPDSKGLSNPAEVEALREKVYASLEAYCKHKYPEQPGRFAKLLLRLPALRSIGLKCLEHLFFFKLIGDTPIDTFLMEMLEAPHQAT

SMILES	levels of CYP7A1 mRNA (CYP7A1 mRNA)	FXR agonism in reporter assay (result in words) (full length murine FXR)
CCCCc1ccc([C@@H](CC(=O)c2ccccc2)c2ccccc2)cc1 [Compound 20]	significantly decreased	dose–dependent FXR-agonism
COc1ccc(N2CCN(C[C@H](O)COc3cc4c(c5c3CCCC5)CCCC4)CC2)cc1 [Compound 19]	significantly decreased	dose–dependent FXR-agonism
